Measurements gathered from unrelated publications.
Target: Serine/threonine-protein kinase Chk2 (CHEK2, Homo sapiens, UniProt O96017)

| Compound | test | setting | endpoint | result |
| --- | --- | --- | --- | --- |
| COc1cc(Nc2ncc(F)c(Nc3ccc4c(n3)NC(=O)C(C)(C)O4)n2)cc(OC)c1OC | binding, competition with immobilised ligand | 10 µM | inhibition | 45% |
| COc1ncccc1-c1cnn2ccc(N3CCN(C(=O)OC(C)C)CC3)nc12 | binding, competition with immobilised ligand | 1 µM | remaining binding | 77% |
| Cc1nn(C)cc1-c1nc2c(N3CCN(Cc4ccc(Cl)cc4)CC3)c(Cl)cnc2[nH]1 | binding, competition with immobilised ligand | 1 µM | remaining binding | 100% |
| N#CC1(c2ccccn2)CCN(Cc2cc(C(=O)O)c(=O)n3ccccc23)CC1 | cell-free assay, competition with immobilised ligand | 1 µM | remaining binding | 87% |
| O=c1[nH]c2ccccc2n1C1CCN(Cc2ccc(-c3[nH]c4cc5ncnc5cc4nc3-c3ccccc3)cc2)CC1 | cell-free assay | 0.5 µM | remaining signal | 100% |
| Cn1cncc1[C@@](O)(COc1ccc(C#N)cc1-c1ccc(OC(F)(F)F)cc1)c1ccc(C#N)cc1 | cell-free assay, competition with immobilised ligand | 1 µM | remaining binding | 96% |
| Cn1cc(-c2cccc(N3CCc4c(sc5c4CC(C)(C)C5)C3=O)c2CO)cc(Nc2ccncn2)c1=O | enzyme activity, inhibitor | 1 µM | inhibition | 1% |
| Nc1ncc(-c2nc(N3CCOCC3)nc(N3CCOCC3)n2)c(C(F)F)n1 | binding, competition with immobilised ligand | 10 µM | remaining binding | 75% |
| Cn1cc(-c2cc(F)cc(N3CCn4c(cc5c4CCCC5)C3=O)c2CO)cc(Nc2ccc(N3CCN(C4COC4)CC3)cn2)c1=O | enzyme activity, inhibitor | 0.1 µM | inhibition | 11% |
| CC(C)(C)c1cc(C=C(C#N)C#N)cc(Br)c1O | enzyme activity, inhibitor | 0.5 µM | remaining activity | 104% |
